Data as given in EPA's CvTdb concentration-time database.

Key:
Rat [1] = assay: concentration in plasma after dosing; conditions: dosed: 2-Hydroxy-4-methoxybenzophenone, 250 mg/kg, oral, Male, F344
Mouse [2] = assay: concentration in plasma after dosing; conditions: 3 h; dosed: 2-Hydroxy-4-methoxybenzophenone; 50 mg/kg; iv; Male; B6C3F1
Mouse [3] = assay: concentration in plasma after dosing; conditions: dosed: 2-Hydroxy-4-methoxybenzophenone, 100 mg/kg, oral, Male, B6C3F1
Rat [4] = assay: concentration in brain after dosing; conditions: 6 h; dosed: alpha-Thujone; 25 mg/kg; oral; Male; Harlan Sprague Dawley
Rat [5] = assay: concentration in plasma after dosing; conditions: 0.5 h; dosed: alpha-Thujone; 50 mg/kg; oral; Female; Harlan Sprague Dawley
Rat [6] = assay: concentration in plasma after dosing; conditions: 5 min; dosed: alpha-Thujone; 25 mg/kg; oral; Male; Harlan Sprague Dawley
rat [7] = assay: concentration in expired air after dosing; negative times count back from the end of exposure; conditions: dosed: 1,1-dichloroethylene, inhalation, duration: 3 hr, male, Sprague-Dawley
Rat [8] = assay: concentration in brain after dosing; conditions: 6 h; dosed: Perfluorohexane-1-sulphonic acid – potassium salt; 16 mg/kg; oral; Female; F344
Rat [9] = assay: concentration in plasma after dosing; conditions: dosed: Perfluorohexane-1-sulphonic acid – potassium salt, 4 mg/kg, oral, Male, F344
Rat [10] = assay: concentration in kidney after dosing; conditions: 192 h; dosed: Perfluorohexane-1-sulphonic acid – potassium salt; 16 mg/kg; oral; Female; Harlan Sprague Dawley
Rat [11] = assay: concentration in plasma after dosing; conditions: 20 min; dosed: Pyridine; 10 mg/kg; iv; Male; F344
Hamster = assay: concentration in plasma after dosing; conditions: dosed: 2,4-Dichlorophenoxyacetic acid, 8.0 mg/kg, iv, Male, Syrian Golden
Outline: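 Concentration-versus-time or amount-versus-time points were compiled from published in vivo toxicokinetic studies and from two structured collections. The studies were found by PubMed searching, classifier screening and manual review. Points were mostly digitised from plot screenshots with WebPlotDigitizer, otherwise copied from tables, and kept in the reported units. Dose, route, subject details and medium were curated by hand from each paper, and sampling and analytical methods follow each source and were often unreported.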

Rat [12] = assay: concentration in plasma after dosing; conditions: 6 h; dosed: Primidone; 80 mg/kg; oral; Male; F344
Rat [13] = assay: concentration in plasma after dosing; conditions: 1.5 h; dosed: Primidone; 130 mg/kg; oral; Female; F344
Rat [14] = assay: concentration in plasma after dosing; conditions: 0.25 h; dosed: Primidone; 30 mg/kg; oral; Male; F344

O=C(c1ccccc1)c1ccc(O)cc1O [2,4-Dihydroxybenzophenone]
concentration in plasma [ng/mL]
Conditions | 0.25 h | 2 h | 2.5 min | 3 h | 10 min
Mouse [3] | 433 | 177 | 185 | 119 | 301
Rat [1] | – | – | – | 71.8 | 40.9

Conditions | concentration in plasma [ng/mL]
Mouse [2] | 202

CC(C)[C@]12CC(=O)[C@H](C)[C@H]1C2 [alpha-Thujone]
Conditions | concentration in brain [ng/g] | concentration in plasma [ng/mL]
Rat [4] | 84.6 | –
Rat [5] | – | 475
Rat [6] | – | 93.4

C=C(Cl)Cl [1,1-dichloroethylene]
rat [7]
Conditions | concentration in expired air [ppm]
0.1527 h, 150 ppm | 5.19
0.2485 h, 150 ppm | 3.34
0.2565 h, 25 ppm | 3.35
0.3921 h, 25 ppm | 3.42
0.3921 h, 150 ppm | 3.42
0.4997 h, 150 ppm | 3.48
0.5037 h, 25 ppm | 3.48
9 s, 150 ppm | 121
88 s, 75 ppm | 12.1
205 s, 75 ppm | 6.41

rat [7], during exposure
Conditions | concentration in expired air [ppm]
-15 s, 75 ppm | 63.3
-2.933 h, 75 ppm | 46.2
-2.927 h, 150 ppm | 71.9
-2.926 h, 300 ppm | 190
-2.925 h, 25 ppm | 13.3
-2.861 h, 75 ppm | 48.8
-2.858 h, 25 ppm | 12.4
-2.856 h, 150 ppm | 76.7
-2.798 h, 75 ppm | 52.3
-2.794 h, 25 ppm | 14.7
-2.792 h, 150 ppm | 82.7
-2.733 h, 150 ppm | 88.4
-2.73 h, 75 ppm | 54.3
-2.726 h, 25 ppm | 15
-2.658 h, 75 ppm | 54.9
-2.654 h, 150 ppm | 93.5
-2.651 h, 25 ppm | 16.6
-2.599 h, 75 ppm | 56.2
-2.595 h, 150 ppm | 97.7
-2.591 h, 25 ppm | 17.9
-2.539 h, 75 ppm | 57.5
-2.535 h, 25 ppm | 18.9
-2.531 h, 150 ppm | 104
-2.475 h, 75 ppm | 58.8
-2.46 h, 25 ppm | 19.6
-2.456 h, 150 ppm | 107
-2.408 h, 75 ppm | 58.9
-2.4 h, 25 ppm | 19.6
-2.396 h, 150 ppm | 109
-2.336 h, 25 ppm | 20.6
-2.336 h, 75 ppm | 59.9
-2.336 h, 150 ppm | 108
-2.26 h, 75 ppm | 59.3
-2.257 h, 150 ppm | 110
-2.256 h, 25 ppm | 19.7
-2.197 h, 150 ppm | 112
-2.196 h, 75 ppm | 57.4
-2.189 h, 25 ppm | 19.7
-2.137 h, 150 ppm | 110
-2.129 h, 75 ppm | 60.6
-2.125 h, 25 ppm | 17.6
-2.061 h, 25 ppm | 20.1
-2.061 h, 75 ppm | 61
-2.058 h, 150 ppm | 111
-1.998 h, 150 ppm | 111
-1.997 h, 75 ppm | 60.7
-1.993 h, 25 ppm | 20.5
-1.858 h, 150 ppm | 111
-1.857 h, 75 ppm | 59.8
-1.854 h, 25 ppm | 20.6
-1.738 h, 75 ppm | 60.5
-1.735 h, 150 ppm | 112
-1.73 h, 25 ppm | 20.9
-1.598 h, 75 ppm | 60.6
-1.595 h, 25 ppm | 21.3
-1.595 h, 150 ppm | 113
-1.484 h, 150 ppm | 114
-1.483 h, 25 ppm | 21.4
-1.479 h, 75 ppm | 61.3
-1.344 h, 25 ppm | 21.5
-1.344 h, 150 ppm | 114
-1.343 h, 75 ppm | 60.7
-1.209 h, 150 ppm | 115
-1.208 h, 75 ppm | 60.8
-1.204 h, 25 ppm | 21.5
-1.085 h, 25 ppm | 21.9
-1.085 h, 150 ppm | 117
-1.08 h, 75 ppm | 61.2
-1 s, 25 ppm | 22.2
-0.9371 h, 25 ppm | 21.7
-0.9328 h, 75 ppm | 61.6
-0.9261 h, 150 ppm | 117
-0.8014 h, 75 ppm | 62.6
-0.7986 h, 150 ppm | 119
-0.7936 h, 25 ppm | 22.1
-0.6591 h, 150 ppm | 118
-0.6578 h, 75 ppm | 62
-0.6461 h, 25 ppm | 21.2
-0.5396 h, 150 ppm | 120
-0.5384 h, 75 ppm | 63.7
-0.5345 h, 25 ppm | 22.2
-0.399 h, 25 ppm | 22.6
-0.3988 h, 75 ppm | 63.1
-0.3961 h, 150 ppm | 119
-0.2646 h, 150 ppm | 120
-0.2633 h, 75 ppm | 63.2
-0.2555 h, 25 ppm | 22.1
-0.1359 h, 25 ppm | 22.4
-0.1358 h, 75 ppm | 63.9
-0.1331 h, 150 ppm | 121

O=S(=O)([O-])C(F)(F)C(F)(F)C(F)(F)C(F)(F)C(F)(F)C(F)(F)F.[K+] [Perfluorohexane-1-sulphonic acid – potassium salt]
Conditions | concentration in brain [ng/g] | concentration in kidney [ng/g]
Rat [8] | 1520 | –
Rat [10] | – | 1650

Rat [9]
Conditions | concentration in plasma [ng/mL]
0.25 h | 6180
6 h | 68100
528 h | 13900

c1ccncc1 [Pyridine]
Conditions | concentration in plasma [ng/mL]
Rat [11] | 6010

O=C(O)COc1ccc(Cl)cc1Cl [2,4-Dichlorophenoxyacetic acid]
Hamster
Conditions | concentration in plasma [ng/mL]
0.25 h | 13500
0.5 h | 7690

CCC1(c2ccccc2)C(=O)NCNC1=O [Primidone]
Conditions | concentration in plasma [ng/mL]
Rat [12] | 13000
Rat [13] | 68100
Rat [14] | 8900
